Data taken from ChEMBL document CHEMBL3392996, “Non-transpeptidase binding arylthioether β-lactams active against Mycobacterium tuberculosis and Moraxella catarrhalis” (2015).
≈ marks a conversion by molar mass, not a printed value. Calls of active or inactive are those of the source. The rule behind the calls is not given here.

Assays:
Moraxella catarrhalis [1] = experiment: Antimicrobial activity against Moraxella catarrhalis clinical isolates incubated for 48 hrs by microdilution broth method; assay type: functional
Summary of the method: (§1)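 Stocks in DMSO were diluted at least 10-fold into Mueller-Hinton broth, then 2-fold serially diluted in MH from 500 to 15.6 μg/ml. Bacteria were added, with DMSO-only dilution controls, and incubated at 37 °C for 48 h. Growth was scored at 24 and 48 h. MIC was the lowest concentration with no growth. Run in quadruplicate.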

[2] = tested on: Mycobacterium tuberculosis; experiment: Antimicrobial activity against Mycobacterium tuberculosis H37Rv incubated for 48 hrs by microdilution broth method; assay type: functional
Moraxella catarrhalis [3] = experiment: Bactericidal activity against Moraxella catarrhalis clinical isolates incubated for 48 hrs by microdilution broth method and standard plating method; assay type: functional
Summary of the method: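 Broth microdilution in Mueller-Hinton broth, 2-fold series from 500 to 15.6 μg/ml, with DMSO-only controls, 37 °C for 48 h. Wells showing no growth were plated (10 μL) on MH agar. MBC was the lowest concentration giving no growth on plating. Run in quadruplicate.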

Pseudomonas aeruginosa = experiment: Antimicrobial activity against Pseudomonas aeruginosa ATCC 27853 incubated for 48 hrs by microdilution broth method; assay type: functional, organism-based; summary of the method: as §1
Escherichia coli [4] = experiment: Antimicrobial activity against Escherichia coli ATCC 25922 incubated for 48 hrs by microdilution broth method; assay type: functional, organism-based; summary of the method: as §1
Klebsiella pneumoniae [5] = experiment: Antimicrobial activity against extended spectrum beta-lactamase and carbapenemase producing Klebsiella pneumoniae KPC L133 incubated for 48 hrs by microdilution broth method; assay type: functional, organism-based; summary of the method: as §1
Klebsiella pneumoniae [6] = experiment: Antimicrobial activity against AmpC producing Klebsiella pneumoniae MISC 304 incubated for 48 hrs by microdilution broth method; assay type: functional, organism-based; summary of the method: as §1
Klebsiella pneumoniae [7] = experiment: Antimicrobial activity against extended spectrum beta-lactamase and carbapenemase producing Klebsiella pneumoniae ESBL L174 incubated for 48 hrs by microdilution broth method; assay type: functional, organism-based; summary of the method: as §1
Staphylococcus aureus = experiment: Antimicrobial activity against Staphylococcus aureus ATCC 25923 incubated for 48 hrs by microdilution broth method; assay type: functional, organism-based; summary of the method: as §1
Acinetobacter baumannii [8] = experiment: Antimicrobial activity against extended spectrum beta-lactamase and carbapenemase producing Acinetobacter baumannii L187 incubated for 48 hrs by microdilution broth method; assay type: functional, organism-based; summary of the method: as §1
Escherichia coli [9] = experiment: Antimicrobial activity against extended spectrum beta-lactamase producing Escherichia coli MISC 262 incubated for 48 hrs by microdilution broth method; assay type: functional, organism-based; summary of the method: as §1
Escherichia coli [10] = experiment: Antimicrobial activity against extended spectrum beta-lactamase and carbapenemase producing Escherichia coli ESBL L109 incubated for 48 hrs by microdilution broth method; assay type: functional, organism-based; summary of the method: as §1
Enterococcus faecalis = experiment: Antimicrobial activity against Enterococcus faecalis ATCC 29212 incubated for 48 hrs by microdilution broth method; assay type: functional, organism-based; summary of the method: as §1
Citrobacter freundii [11] = experiment: Antimicrobial activity against AmpC producing Citrobacter freundii CITRO 21 incubated for 48 hrs by microdilution broth method; assay type: functional, organism-based; summary of the method: as §1
Escherichia coli [12] = experiment: Antimicrobial activity against broad spectrum beta-lactamase producing Escherichia coli GB 8 incubated for 48 hrs by microdilution broth method; assay type: functional, organism-based; summary of the method: as §1
Escherichia coli [13] = experiment: Antimicrobial activity against broad spectrum beta-lactamase producing Escherichia coli MISC 206 incubated for 48 hrs by microdilution broth method; assay type: functional, organism-based; summary of the method: as §1
Acinetobacter baumannii [14] = experiment: Antimicrobial activity against extended spectrum beta-lactamase and carbapenemase producing Acinetobacter baumannii L185 incubated for 48 hrs by microdilution broth method; assay type: functional, organism-based; summary of the method: as §1
Klebsiella pneumoniae [15] = experiment: Antimicrobial activity against AmpC producing Klebsiella pneumoniae KLEB 249 incubated for 48 hrs by microdilution broth method; assay type: functional, organism-based; summary of the method: as §1
Citrobacter freundii [16] = experiment: Antimicrobial activity against extended spectrum beta-lactamase producing Citrobacter freundii Citro 314 incubated for 48 hrs by microdilution broth method; assay type: functional, organism-based; summary of the method: as §1
Escherichia coli [17] = experiment: Antimicrobial activity against extended spectrum beta-lactamase and carbapenemase producing Escherichia coli ESBL L108 incubated for 48 hrs by microdilution broth method; assay type: functional, organism-based; summary of the method: as §1
[18] = tested on: Stenotrophomonas maltophilia; experiment: Antimicrobial activity against metallo beta-lactamases producing Stenotrophomonas maltophilia GM24 incubated for 48 hrs by microdilution broth method; assay type: functional, organism-based; summary of the method: as §1
Acinetobacter baumannii [19] = experiment: Antimicrobial activity against extended spectrum beta-lactamase and carbapenemase producing Acinetobacter baumannii L186 incubated for 48 hrs by microdilution broth method; assay type: functional, organism-based; summary of the method: as §1

Row | SMILES | MIC (Moraxella catarrhalis [1]) [µg/mL] | MIC [2] [µg/mL] | MBC (Moraxella catarrhalis [3]) [µg/mL] | also measured
1 | O=C1CCN1C(=O)NCc1ccccc1 | > 100 | > 100 |  | 
2 | O=C1CC(Sc2cccs2)N1 (racemic) | 25 (≈ 135 µM) | 6.25 (≈ 33.7 µM) | 100 (≈ 540 µM) | 
3 | O=C1CC(Sc2ccccc2)N1 (racemic) | > 200 | 25 (≈ 139 µM) |  | 
4 | O=C1CC(Sc2ccccc2F)N1 (racemic) | 200 (≈ 1010 µM) | 25 (≈ 127 µM) |  | 
5 | O=C1CC(Sc2cccc(F)c2)N1 (racemic) | > 200 | 100 (≈ 507 µM) |  | 
6 | O=C1CC(Sc2ccc(F)cc2)N1 (racemic) | > 200 | > 100 |  | 
7 | O=C1CC(Sc2ccc(F)cc2F)N1 (racemic) | 1.5 (≈ 6.97 µM) | 3.13 (≈ 14.5 µM) | 3.13 (≈ 14.5 µM) | 
8 | O=C1CC(Sc2ccc(F)c(F)c2)N1 (racemic) | 50 (≈ 232 µM) | 50 (≈ 232 µM) | 50 (≈ 232 µM) | 
9 | O=C1CC(Sc2c(F)c(F)c(F)c(F)c2F)N1 (racemic) | 1.5 (≈ 5.57 µM) | > 100 | 1.5 (≈ 5.57 µM) | 
10 | O=C1CC(Sc2ccc(F)cc2Cl)N1 (racemic) | 12.5 (≈ 54 µM) | 25 (≈ 108 µM) | 50 (≈ 216 µM) | 
11 | O=C1CC(Sc2ccc(F)c(Cl)c2)N1 (racemic) | 12.5 (≈ 54 µM) | 25 (≈ 108 µM) | 25 (≈ 108 µM) | 
12 | O=C1CC(Sc2ccc(Cl)cc2Cl)N1 (racemic) | 6.25 (≈ 25.2 µM) | 25 (≈ 101 µM) | 6.25 (≈ 25.2 µM) | 
13 | O=C1CC(Sc2ccc([N+](=O)[O-])cc2)N1 (racemic) | 6.25 (≈ 27.9 µM) | 25 (≈ 111 µM) | 12.5 (≈ 55.7 µM) | 
14 | O=C1CC(Sc2ccccc2C(F)(F)F)N1 (racemic) | 1.5 (≈ 6.07 µM) | ≥ 100 | 1.5 (≈ 6.07 µM) | 
15 | O=C1CC(Sc2cccc(C(F)(F)F)c2)N1 (racemic) | 200 (≈ 809 µM) | 6.25 (≈ 25.3 µM) |  | 
16 | O=C1CC(Sc2ccc(C(F)(F)F)cc2)N1 (racemic) | 100 (≈ 404 µM) | 12.5 (≈ 50.6 µM) | 100 (≈ 404 µM) | 
17 | O=C1CC(Sc2cc(C(F)(F)F)cc(C(F)(F)F)c2)N1 (racemic) | 12.5 (≈ 39.7 µM) | > 100 | 100 (≈ 317 µM) | 
18 | COc1ccccc1SC1CC(=O)N1 (racemic) | 100 (≈ 478 µM) | 250 (≈ 1190 µM) | > 200 | 
19 | COc1cccc(SC2CC(=O)N2)c1 (racemic) | 100 (≈ 478 µM) | > 100 | > 200 | 
20 | COc1ccc(SC2CC(=O)N2)cc1 (racemic) | 200 (≈ 956 µM) | 100 (≈ 478 µM) | > 200 | 
21 | COc1ccc(OC)c(SC2CC(=O)N2)c1 (racemic) | 100 (≈ 418 µM) | 250 (≈ 1040 µM) | > 200 | 
22 | COc1ccc(SC2CC(=O)N2)cc1OC (racemic) | 200 (≈ 836 µM) | 250 (≈ 1040 µM) | 200 (≈ 836 µM) | 
23 | CSc1ccc(SC2CC(=O)N2)cc1 (racemic) | 100 (≈ 444 µM) | > 100 | 100 (≈ 444 µM) | 
24 | O=C1CC(Sc2cccc3ccccc23)N1 (racemic) | 100 (≈ 436 µM) | > 250 | > 200 | 
25 | O=C1CC(Oc2ccc([N+](=O)[O-])cc2)N1 (racemic) | 50 (≈ 240 µM) | 25 (≈ 120 µM) | 50 (≈ 240 µM) | 
26 | O=C1CC(Oc2ccc(C(F)(F)F)cc2)N1 (racemic) | 200 (≈ 865 µM) | 250 (≈ 1080 µM) | 200 (≈ 865 µM) | 
27 | O=C1CC([Se]c2ccccc2)N1 (racemic) | 6.25 (≈ 27.6 µM) | 25 (≈ 111 µM) | 6.25 (≈ 27.6 µM) | 
28 | C=CCSC1CC(=O)N1 (racemic) | > 200 | > 200 |  | 
29 | O=C1CC(Sc2cccc(F)c2)N1C(=O)NCc1ccccc1 (racemic) | 25 (≈ 75.7 µM) |  | 100 (≈ 303 µM) | MIC (Pseudomonas aeruginosa): inactive; MIC (Escherichia coli [4]): inactive; MIC (Klebsiella pneumoniae [5]): inactive; MIC (Klebsiella pneumoniae [6]): inactive; MIC (Klebsiella pneumoniae [7]): inactive; MIC (Staphylococcus aureus): inactive; MIC (Acinetobacter baumannii [8]): inactive; MIC (Escherichia coli [9]): inactive; MIC (Escherichia coli [10]): inactive; MIC (Enterococcus faecalis): inactive; MIC (Citrobacter freundii [11]): inactive; MIC (Escherichia coli [12]): inactive; MIC (Escherichia coli [13]): inactive; MIC (Acinetobacter baumannii [14]): inactive; MIC (Klebsiella pneumoniae [15]): inactive; MIC (Citrobacter freundii [16]): inactive; MIC (Escherichia coli [17]): inactive; MIC [18]: inactive; MIC (Acinetobacter baumannii [19]): inactive
